ChEMBL document CHEMBL1124186, “Synthesis and evaluation of tylosin-related macrolides modified at the aldehyde function: a new series of orally effective antibiotics” (1988)
Values after ≈ are worked out from the molar mass of the structure shown.

Experiments:
Bacteroides fragilis [1] = experiment: In vitro antimicrobial activity against anaerobic bacteria bacteroides fragilis 1936B,; assay type: functional
Streptococcus pyogenes [2] = experiment: In vivo effective dose against experimental infections in rodent caused by Streptococcus pyogenes C203 when administered sc; assay type: functional
Chlamydia trachomatis = experiment: In vitro antimicrobial activity against chlamydia trachomatis.; assay type: functional
Staphylococcus aureus [3] = experiment: In vitro antimicrobial activity against aerobic bacteria Staphylococcus aureus V41; assay type: functional
Anaerococcus prevotii = experiment: In vitro antimicrobial activity against anaerobic bacteria peptococcus prevoti 1281; assay type: functional
[4] = tested on: Peptoniphilus asaccharolyticus; experiment: In vitro antimicrobial activity against anaerobic bacteria peptococcus asaccharolyticus 1302; assay type: functional
Staphylococcus aureus [5] = experiment: In vitro antimicrobial activity against Staphylococcus aureus X1; assay type: functional
Streptococcus sanguinis = experiment: In vitro antimicrobial activity against aerobic bacteria Streptococcus sanguis MX132; assay type: functional
Fusobacterium = experiment: In vitro antimicrobial activity against anaerobic bacteria fusobacterium symbiosum 1470; assay type: functional
Bacteroides fragilis [6] = experiment: In vitro antimicrobial activity against anaerobic bacteria bacteroides fragilis 111; assay type: functional
Clostridium perfringens = experiment: In vitro antimicrobial activity against anaerobic bacteria clostridium perfringens 81,; assay type: functional
[7] = tested on: Prevotella melaninogenica; experiment: In vitro antimicrobial activity against anaerobic bacteria bacteroides melaninogenicus 1856,; assay type: functional
Haemophilus influenzae [8] = experiment: In vitro antimicrobial activity against Haemophilus influenzae.; assay type: functional
Bacteroides fragilis [9] = experiment: In vitro antimicrobial activity against anaerobic bacteria bacteroides fragilis 1877; assay type: functional
Clostridioides difficile = experiment: In vitro antimicrobial activity against anaerobic bacteria Clostridium difficile 2994; assay type: functional
Streptococcus pyogenes [10] = experiment: In vivo effective dose against experimental infections in rodent caused by Streptococcus pyogenes C203 when administered orally; assay type: functional; details: po
Streptococcus [11] = experiment: In vitro antimicrobial activity against aerobic bacteria Streptococcus D 8043; assay type: functional
[12] = In vitro antimicrobial activity against anaerobic bacteria peptostreptococcus intermedius 1264; assay type: functional
Enterococcus faecium = experiment: In vitro antimicrobial activity against Streptococcus faecium X66; assay type: functional, streptococcus fae-cium
Staphylococcus aureus [13] = experiment: In vitro antimicrobial activity against aerobic bacteria Staphylococcus aureus X400; assay type: functional
Staphylococcus aureus [14] = experiment: In vitro antimicrobial activity against aerobic bacteria Staphylococcus aureus V135; assay type: functional
Streptococcus [15] = experiment: In vitro antimicrobial activity against aerobic bacteria Streptococcus C 24; assay type: functional
Streptococcus pneumoniae [16] = experiment: In vitro antimicrobial activity against Streptococcus pneumoniae; assay type: functional
Streptococcus pyogenes [17] = experiment: Antimicrobial activity against Streptococcus pyogenes C203; assay type: functional
Eikenella corrodens = experiment: In vitro antimicrobial activity against anaerobic bacteria bacteroides corrodens 1874; assay type: functional
Haemophilus influenzae [18] = experiment: In vitro antimicrobial activity against aerobic bacteria Haemophilus influenzae 465; assay type: functional
Clostridium septicum = experiment: In vitro antimicrobial activity against anaerobic bacteria clostridium septicum 1128; assay type: functional
Streptococcus pyogenes [19] = experiment: In vitro antimicrobial activity against Streptococcus pyogenes C203; assay type: functional
Streptococcus [20] = experiment: In vitro antimicrobial activity against aerobic bacteria Streptococcus D 2041; assay type: functional
Streptococcus [21] = experiment: In vitro antimicrobial activity against aerobic bacteria Streptococcus D 9960; assay type: functional
Haemophilus influenzae [22] = experiment: In vitro antimicrobial activity against aerobic bacteria Haemophilus influenzae MX366,; assay type: functional
Streptococcus [23] = experiment: In vitro antimicrobial activity against aerobic bacteria Streptococcus G Kruder; assay type: functional; details: Streptococcus; read-out: MIC
Haemophilus influenzae [24] = experiment: In vitro antimicrobial activity against aerobic bacteria Haemophilus influenzae 76; assay type: functional
[25] = tested on: Prevotella melaninogenica; experiment: In vitro antimicrobial activity against anaerobic bacteria bacteroides melaninogenicus 2736; assay type: functional
[26] = tested on: Haemophilus parainfluenzae; experiment: In vitro antimicrobial activity against aerobic bacteria Haemophilus parainfluenzae 9796; assay type: functional
Streptococcus viridans = experiment: In vitro antimicrobial activity against aerobic bacteria Streptococcus viridans 9943; assay type: functional
Streptococcus [27] = experiment: In vitro antimicrobial activity against aerobic bacteria Streptococcus B 5; assay type: functional
[28] = tested on: Fusobacterium necrophorum; experiment: In vitro antimicrobial activity against anaerobic bacteria usobacterium necrophorum 6054A; assay type: functional
[29] = tested on: Staphylococcus epidermidis; experiment: In vitro antimicrobial activity against aerobic bacteria Streptococcus epi 222; assay type: functional
Streptococcus [30] = experiment: In vitro antimicrobial activity against aerobic bacteria Streptococcus B 8; assay type: functional
[31] = tested on: Staphylococcus epidermidis; experiment: In vitro antimicrobial activity against Staphylococcus epidermidis EPI1; assay type: functional
Streptococcus pyogenes [32] = experiment: Effective dose against Streptococcus pyogenes C203 when administered orally; assay type: functional; details: po
How it was run: (§1)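 Mouse protection test: infected mice were dosed twice, at 1 and 5 h postinfection, either subcutaneously or orally. […] The result is expressed as ED50 in mg/kg × 2.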

[33] = tested on: Staphylococcus epidermidis; experiment: In vitro antimicrobial activity against aerobic bacteria Streptococcus epi 270; assay type: functional
[34] = tested on: Bacteroides thetaiotaomicron; experiment: In vitro antimicrobial activity against anaerobic bacteria bacteroides thetaiotaomicron 1438; assay type: functional
Streptococcus pyogenes [35] = experiment: Effective dose against Streptococcus pyogenes C203 when administered sc; assay type: functional; how it was run: as §1
[36] = tested on: Peptostreptococcus anaerobius; experiment: In vitro antimicrobial activity against anaerobic bacteria eubacterium peptostreptococcus anaerobius 1428,; assay type: functional
Collinsella aerofaciens [37] = experiment: In vitro antimicrobial activity against anaerobic bacteria eubacterium aerofaciens 1235; assay type: functional
Cutibacterium acnes = experiment: In vitro antimicrobial activity against anaerobic bacteria propionibacterium acnes 79; assay type: functional
Staphylococcus aureus [38] = experiment: In vitro antimicrobial activity against aerobic bacteria Staphylococcus aureus 513E; assay type: functional
Streptococcus pneumoniae [39] = experiment: In vitro antimicrobial activity against aerobic bacteria Streptococcus pneumoniae B1-438; assay type: functional, streptococcus pneum
Staphylococcus aureus [40] = experiment: In vitro antimicrobial activity against aerobic bacteria Staphylococcus aureus V140,; assay type: functional
Phocaeicola vulgatus = experiment: In vitro antimicrobial activity against anaerobic bacteria bacteroides vulgatus 1211; assay type: functional
Collinsella aerofaciens [41] = experiment: In vitro antimicrobial activity against anaerobic bacteria aerofaciens 1235; assay type: functional
[42] = tested on: Peptostreptococcus anaerobius; experiment: In vitro antimicrobial activity against anaerobic bacteria peptostreptococcus anaerobius 1428,; assay type: functional

SMILES: CC[C@H]1OC(=O)C[C@@H](O)[C@H](C)[C@@H](O[C@@H]2O[C@H](C)[C@@H](O)[C@H](N(C)C)[C@H]2O)[C@@H](CC=O)C[C@@H](C)C(=O)/C=C/C(C)=C/[C@@H]1CO
- MIC (Bacteroides fragilis [1]): 32 mg/L (≈ 53.5 µM)
- ED50 (Streptococcus pyogenes [2]): 3.9 mg/kg
- MIC (Chlamydia trachomatis): 0.5 mg/L (≈ 0.836 µM)
- MIC (Staphylococcus aureus [3]): 2 mg/L (≈ 3.35 µM)
- MIC (Anaerococcus prevotii): 16 mg/L (≈ 26.8 µM)
- MIC [4]: 2 mg/L (≈ 3.35 µM)
- MIC (Staphylococcus aureus [5]): 1 mg/L (≈ 1.67 µM)
- MIC (Streptococcus sanguinis): 0.25 mg/L (≈ 0.418 µM)
- MIC (Fusobacterium): < 0.005 mg/L
- MIC (Bacteroides fragilis [6]): 32 mg/L (≈ 53.5 µM)
- MIC (Clostridium perfringens): < 0.5 mg/L
- MIC [7]: 8 mg/L (≈ 13.4 µM)
- MIC (Haemophilus influenzae [8]): 2 mg/L (≈ 3.35 µM)
- MIC (Bacteroides fragilis [9]): 64 mg/L (≈ 107 µM)
- MIC (Clostridioides difficile): 4 mg/L (≈ 6.69 µM)
- ED50 (Streptococcus pyogenes [10]): 102 mg/kg
- MIC (Streptococcus [11]): 0.5 mg/L (≈ 0.836 µM)
- MIC [12]: 1 mg/L (≈ 1.67 µM)
- MIC (Enterococcus faecium): 1 mg/L (≈ 1.67 µM)
- MIC (Staphylococcus aureus [13]): 2 mg/L (≈ 3.35 µM)
- MIC (Staphylococcus aureus [14]): 1 mg/L (≈ 1.67 µM)
- MIC (Streptococcus [15]): 0.5 mg/L (≈ 0.836 µM)
- MIC (Streptococcus pneumoniae [16]): 0.25 mg/L (≈ 0.418 µM)
- MIC (Streptococcus pyogenes [17]): 0.25 mg/L (≈ 0.418 µM)
- MIC (Eikenella corrodens): 32 mg/L (≈ 53.5 µM)
- MIC (Haemophilus influenzae [18]): 4 mg/L (≈ 6.69 µM)
- MIC (Clostridium septicum): 4 mg/L (≈ 6.69 µM)
- MIC (Streptococcus pyogenes [19]): 0.25 mg/L (≈ 0.418 µM)
- MIC (Streptococcus [20]): 0.5 mg/L (≈ 0.836 µM)
- MIC (Streptococcus [21]): 1 mg/L (≈ 1.67 µM)
- MIC (Haemophilus influenzae [22]): 2 mg/L (≈ 3.35 µM)
- MIC (Streptococcus [23]): 0.25 mg/L (≈ 0.418 µM)
- MIC (Haemophilus influenzae [24]): 2 mg/L (≈ 3.35 µM)
- MIC [25]: 8 mg/L (≈ 13.4 µM)
- MIC [26]: 4 mg/L (≈ 6.69 µM)
- MIC (Streptococcus viridans): > 128 mg/L
- MIC (Streptococcus [27]): 1 mg/L (≈ 1.67 µM)
- MIC [28]: < 0.5 mg/L
- MIC [29]: 0.25 mg/L (≈ 0.418 µM)
- MIC (Streptococcus [30]): 0.5 mg/L (≈ 0.836 µM)
- MIC [31]: 1 mg/L (≈ 1.67 µM)
- ED50 (Streptococcus pyogenes [32]): 3.3 mg/kg
- MIC [33]: > 128 mg/L
- MIC [34]: 128 mg/L (≈ 214 µM)
- ED50 (Streptococcus pyogenes [35]): 97 mg/kg
- MIC [36]: 32 mg/L (≈ 53.5 µM)
- MIC (Collinsella aerofaciens [37]): < 0.5 mg/L
- MIC (Cutibacterium acnes): 8 mg/L (≈ 13.4 µM)
- MIC (Staphylococcus aureus [38]): 1 mg/L (≈ 1.67 µM)
- MIC (Streptococcus pneumoniae [39]): > 128 mg/L
- MIC (Staphylococcus aureus [40]): 1 mg/L (≈ 1.67 µM)
- MIC (Phocaeicola vulgatus): 32 mg/L (≈ 53.5 µM)

SMILES: CC[C@H]1OC(=O)C[C@@H](O)[C@H](C)[C@@H](O[C@@H]2O[C@H](C)[C@@H](O[C@H]3C[C@@](C)(O)[C@@H](O)[C@H](C)O3)[C@H](N(C)C)[C@H]2O)[C@@H](CCO)C[C@@H](C)C(=O)/C=C/C(C)=C/[C@@H]1CO[C@@H]1O[C@H](C)[C@@H](O)[C@@H](OC)[C@H]1OC [RELOMYCIN]
- MIC (Bacteroides fragilis [1]): 8 mg/L (≈ 8.71 µM)
- ED50 (Streptococcus pyogenes [2]): 15.4 mg/kg
- MIC (Chlamydia trachomatis): > 1 mg/L
- MIC (Anaerococcus prevotii): > 8 mg/L
- MIC [4]: 1 mg/L (≈ 1.09 µM)
- MIC (Staphylococcus aureus [5]): 4 mg/L (≈ 4.36 µM)
- MIC (Fusobacterium): 4 mg/L (≈ 4.36 µM)
- MIC (Bacteroides fragilis [6]): 4 mg/L (≈ 4.36 µM)
- MIC (Clostridium perfringens): > 8 mg/L
- MIC [7]: 4 mg/L (≈ 4.36 µM)
- MIC (Haemophilus influenzae [8]): > 128 mg/L
- MIC (Bacteroides fragilis [9]): > 8 mg/L
- MIC (Clostridioides difficile): 1 mg/L (≈ 1.09 µM)
- ED50 (Streptococcus pyogenes [10]): > 100 mg/kg
- MIC [12]: > 8 mg/L
- MIC (Enterococcus faecium): 64 mg/L (≈ 69.7 µM)
- MIC (Collinsella aerofaciens [41]): 1 mg/L (≈ 1.09 µM)
- MIC (Streptococcus pneumoniae [16]): 32 mg/L (≈ 34.9 µM)
- MIC (Eikenella corrodens): > 8 mg/L
- MIC (Clostridium septicum): 8 mg/L (≈ 8.71 µM)
- MIC (Streptococcus pyogenes [19]): 2 mg/L (≈ 2.18 µM)
- MIC [25]: 8 mg/L (≈ 8.71 µM)
- MIC [28]: 1 mg/L (≈ 1.09 µM)
- MIC [31]: 4 mg/L (≈ 4.36 µM)
- MIC [42]: > 8 mg/L
- MIC [34]: 4 mg/L (≈ 4.36 µM)
- MIC (Cutibacterium acnes): 8 mg/L (≈ 8.71 µM)
- MIC (Phocaeicola vulgatus): > 8 mg/L
